According to ChEMBL document CHEMBL3774312, “5-Substituted 3-isopropyl-7-[4-(2-pyridyl)benzyl]amino-1(2)H-pyrazolo[4,3-d]pyrimidines with anti-proliferative activity as potent and selective inhibitors of cyclin-dependent kinases” (Eur J Med Chem, 2016):
The source made the active and inactive calls. No cut-off for these calls is given here.

Experiments:
[1] = molecular target: AMP-activated protein kinase, AMPK (Homo sapiens) (UniProt P54646+O43741+P54619+Q9UGJ0+Q9Y478+Q13131+Q9UGI9); test: Inhibition of recombinant human AMPK assessed as residual activity at 1 uM relative to control; format: protein-complex assay
[2] = molecular target: Tyrosine-protein kinase SYK (Homo sapiens) (UniProt P43405); test: Inhibition of recombinant SYK (unknown origin) assessed as residual activity at 1 uM relative to control
[3] = molecular target: Cyclin-dependent kinase 2 (Homo sapiens) (UniProt P24941); test: Inhibition of CDK2 in human G361 cells assessed as reduction in phosphorylation of RNA polymerase 2 at C-terminus at 1 uM incubated for 0.5 to 24 hrs by immunoblotting analysis; format: cell-based; settings: G-361
Summary of the method: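 Treated G361 cells were lysed in Laemmli buffer, run on SDS-PAGE and blotted to nitrocellulose. Blots were probed overnight with antibodies to RNA polymerase II phosphorylated at S5 and S2, and to total RNA polymerase II (ARNA-3). Peroxidase secondaries were then applied and signal was detected by ECL with a CCD camera.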

[4] = molecular target: Homeodomain-interacting protein kinase 2 (Homo sapiens) (UniProt Q9H2X6); test: Inhibition of recombinant HIPK2 (unknown origin) assessed as residual activity at 1 uM relative to control
[5] = molecular target: High affinity nerve growth factor receptor (Homo sapiens) (UniProt P04629); test: Inhibition of recombinant TrkA (unknown origin) assessed as residual activity at 1 uM relative to control
[6] = molecular target: Serine/threonine-protein kinase PLK1 (Homo sapiens) (UniProt P53350); test: Inhibition of recombinant PLK1 (unknown origin) assessed as residual activity at 1 uM relative to control
[7] = molecular target: 3-phosphoinositide-dependent protein kinase 1 (Homo sapiens) (UniProt O15530); test: Inhibition of recombinant PDK1 (unknown origin) assessed as residual activity at 1 uM relative to control
[8] = molecular target: Aurora kinase B (Homo sapiens) (UniProt Q96GD4); test: Inhibition of recombinant Aurora B (unknown origin) assessed as residual activity at 1 uM relative to control
HCT-116 [9] = test: Induction of apoptosis in human HCT116 cells assessed as caspase3 activation using Ac-DEVD-AMC as substrate preincubated for 24 hrs followed by substrate addition measured after 3 hrs by fluorescence assay; format: functional, cell-based
[10] = molecular target: Tyrosine-protein kinase BTK (Homo sapiens) (UniProt Q06187); test: Inhibition of recombinant BTK (unknown origin) assessed as residual activity at 1 uM relative to control
HCT-116 [11] = test: Induction of apoptosis in human HCT116 cells assessed as PARP1 cleavage incubated for 24 hrs by immunoblotting analysis; format: functional, cell-based
Summary of the method: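 HCT-116 cells were treated with different doses for 24 h and harvested into Laemmli buffer. Proteins were separated by SDS-PAGE and blotted to nitrocellulose. Membranes were probed overnight with primary antibodies (anti-PARP F-2, anti-Mcl-1 S-19, anti-p53 DO-1), then with peroxidase secondaries. Bands were detected by ECL with a CCD camera, with tubulin as loading control.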

Chain of Serine/threonine-protein kinase PLK1 (Homo sapiens) (P53350 whole entry): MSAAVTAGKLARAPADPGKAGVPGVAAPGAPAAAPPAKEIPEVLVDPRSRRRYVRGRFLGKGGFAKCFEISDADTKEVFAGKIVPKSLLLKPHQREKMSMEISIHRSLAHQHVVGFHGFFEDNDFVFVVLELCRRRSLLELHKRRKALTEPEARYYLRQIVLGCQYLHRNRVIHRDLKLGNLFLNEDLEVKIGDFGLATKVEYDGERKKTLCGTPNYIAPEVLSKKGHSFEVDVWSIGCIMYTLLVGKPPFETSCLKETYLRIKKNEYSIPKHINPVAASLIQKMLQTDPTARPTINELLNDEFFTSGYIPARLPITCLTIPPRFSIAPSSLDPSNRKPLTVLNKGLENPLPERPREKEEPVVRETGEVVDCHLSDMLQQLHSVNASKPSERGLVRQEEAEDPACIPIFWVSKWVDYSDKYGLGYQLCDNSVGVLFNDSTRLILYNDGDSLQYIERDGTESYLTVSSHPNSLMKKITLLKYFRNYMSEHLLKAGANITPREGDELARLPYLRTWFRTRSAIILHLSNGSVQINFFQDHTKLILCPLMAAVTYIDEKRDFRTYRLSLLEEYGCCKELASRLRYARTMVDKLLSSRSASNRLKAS
Chain of Homeodomain-interacting protein kinase 2 (Homo sapiens) (Q9H2X6 whole entry, looked up): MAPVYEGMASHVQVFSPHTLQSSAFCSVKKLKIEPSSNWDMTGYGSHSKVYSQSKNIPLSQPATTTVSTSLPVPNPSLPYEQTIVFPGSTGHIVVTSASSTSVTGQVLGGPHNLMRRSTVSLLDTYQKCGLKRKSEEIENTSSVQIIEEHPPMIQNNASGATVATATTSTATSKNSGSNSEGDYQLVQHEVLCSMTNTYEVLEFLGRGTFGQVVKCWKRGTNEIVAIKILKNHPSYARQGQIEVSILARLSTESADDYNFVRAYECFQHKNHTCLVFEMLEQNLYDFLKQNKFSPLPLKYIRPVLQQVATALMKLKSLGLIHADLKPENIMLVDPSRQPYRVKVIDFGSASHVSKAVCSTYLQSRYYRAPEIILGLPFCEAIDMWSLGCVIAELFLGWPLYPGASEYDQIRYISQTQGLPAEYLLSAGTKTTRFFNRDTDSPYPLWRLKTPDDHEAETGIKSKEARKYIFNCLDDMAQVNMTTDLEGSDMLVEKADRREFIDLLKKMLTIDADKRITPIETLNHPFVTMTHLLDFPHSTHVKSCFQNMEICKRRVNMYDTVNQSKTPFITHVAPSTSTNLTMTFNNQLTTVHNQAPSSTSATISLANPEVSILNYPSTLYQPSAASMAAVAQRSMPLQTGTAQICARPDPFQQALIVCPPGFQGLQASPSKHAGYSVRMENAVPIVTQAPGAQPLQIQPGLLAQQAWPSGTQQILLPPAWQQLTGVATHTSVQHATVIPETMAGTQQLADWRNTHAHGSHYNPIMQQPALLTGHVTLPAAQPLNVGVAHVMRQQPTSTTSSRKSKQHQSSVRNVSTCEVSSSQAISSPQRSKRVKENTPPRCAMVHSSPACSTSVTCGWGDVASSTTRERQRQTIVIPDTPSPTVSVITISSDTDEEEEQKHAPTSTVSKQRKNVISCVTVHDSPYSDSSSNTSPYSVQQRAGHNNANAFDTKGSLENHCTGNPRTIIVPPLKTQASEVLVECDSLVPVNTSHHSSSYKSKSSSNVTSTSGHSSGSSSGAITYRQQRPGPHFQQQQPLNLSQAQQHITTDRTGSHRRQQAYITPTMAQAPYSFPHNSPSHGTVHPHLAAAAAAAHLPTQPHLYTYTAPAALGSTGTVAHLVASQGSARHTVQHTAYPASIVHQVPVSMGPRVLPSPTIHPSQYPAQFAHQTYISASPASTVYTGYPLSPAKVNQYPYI
Chain of 3-phosphoinositide-dependent protein kinase 1 (Homo sapiens) (O15530 whole entry): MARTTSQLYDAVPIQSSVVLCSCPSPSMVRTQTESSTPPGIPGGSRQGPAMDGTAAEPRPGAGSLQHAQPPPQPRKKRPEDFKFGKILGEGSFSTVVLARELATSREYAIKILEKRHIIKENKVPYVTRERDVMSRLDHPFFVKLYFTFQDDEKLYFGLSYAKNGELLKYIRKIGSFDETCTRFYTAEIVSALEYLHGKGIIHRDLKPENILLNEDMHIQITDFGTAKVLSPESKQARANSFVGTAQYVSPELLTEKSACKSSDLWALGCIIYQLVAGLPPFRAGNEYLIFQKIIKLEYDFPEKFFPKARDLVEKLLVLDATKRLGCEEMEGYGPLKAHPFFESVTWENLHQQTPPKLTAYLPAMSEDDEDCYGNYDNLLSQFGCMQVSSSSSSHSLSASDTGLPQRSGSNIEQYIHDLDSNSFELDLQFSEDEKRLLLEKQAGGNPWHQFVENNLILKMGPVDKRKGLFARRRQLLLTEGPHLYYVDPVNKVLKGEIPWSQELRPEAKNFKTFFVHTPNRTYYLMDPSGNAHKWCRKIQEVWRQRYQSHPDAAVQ
Chain of Tyrosine-protein kinase BTK (Homo sapiens) (Q06187 whole entry): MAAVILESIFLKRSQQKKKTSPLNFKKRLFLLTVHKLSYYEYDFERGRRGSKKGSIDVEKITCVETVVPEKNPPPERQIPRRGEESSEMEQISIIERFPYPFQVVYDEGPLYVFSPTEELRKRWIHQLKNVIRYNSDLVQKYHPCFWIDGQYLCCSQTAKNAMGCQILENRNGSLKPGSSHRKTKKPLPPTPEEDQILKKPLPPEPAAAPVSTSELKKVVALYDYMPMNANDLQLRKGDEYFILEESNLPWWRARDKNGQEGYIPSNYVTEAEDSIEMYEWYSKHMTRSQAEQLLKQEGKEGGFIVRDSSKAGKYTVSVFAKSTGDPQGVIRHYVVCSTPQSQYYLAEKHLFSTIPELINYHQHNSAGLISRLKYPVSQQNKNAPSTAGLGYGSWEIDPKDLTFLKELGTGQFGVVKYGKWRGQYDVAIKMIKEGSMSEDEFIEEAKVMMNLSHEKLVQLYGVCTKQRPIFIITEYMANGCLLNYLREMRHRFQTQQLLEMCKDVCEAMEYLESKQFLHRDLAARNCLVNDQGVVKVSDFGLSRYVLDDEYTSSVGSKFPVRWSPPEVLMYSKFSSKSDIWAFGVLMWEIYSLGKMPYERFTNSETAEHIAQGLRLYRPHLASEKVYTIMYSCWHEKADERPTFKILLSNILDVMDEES
Chain of High affinity nerve growth factor receptor (Homo sapiens) (P04629 33-796 limits assumed): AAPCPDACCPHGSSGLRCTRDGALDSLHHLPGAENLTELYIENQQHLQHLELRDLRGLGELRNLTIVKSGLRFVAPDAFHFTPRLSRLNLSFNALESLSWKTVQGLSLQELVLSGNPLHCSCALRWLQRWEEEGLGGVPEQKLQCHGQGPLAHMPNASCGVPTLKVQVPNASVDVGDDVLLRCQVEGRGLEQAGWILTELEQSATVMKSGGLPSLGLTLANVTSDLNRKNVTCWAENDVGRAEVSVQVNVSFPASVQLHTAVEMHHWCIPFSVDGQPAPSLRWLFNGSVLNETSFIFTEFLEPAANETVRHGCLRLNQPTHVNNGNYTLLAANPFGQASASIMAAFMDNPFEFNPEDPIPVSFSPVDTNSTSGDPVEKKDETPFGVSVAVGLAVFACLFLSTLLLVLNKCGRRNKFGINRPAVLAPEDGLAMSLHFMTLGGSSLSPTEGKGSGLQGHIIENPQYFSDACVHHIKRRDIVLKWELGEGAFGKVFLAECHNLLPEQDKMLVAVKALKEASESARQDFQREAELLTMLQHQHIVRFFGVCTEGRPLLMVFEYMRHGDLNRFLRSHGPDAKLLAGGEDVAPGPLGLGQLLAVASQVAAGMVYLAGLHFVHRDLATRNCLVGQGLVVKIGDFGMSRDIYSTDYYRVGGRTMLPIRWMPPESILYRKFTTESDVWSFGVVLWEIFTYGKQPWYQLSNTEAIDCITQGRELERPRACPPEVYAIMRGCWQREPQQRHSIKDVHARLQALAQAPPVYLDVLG
Chain of Aurora kinase B (Homo sapiens) (Q96GD4 whole entry): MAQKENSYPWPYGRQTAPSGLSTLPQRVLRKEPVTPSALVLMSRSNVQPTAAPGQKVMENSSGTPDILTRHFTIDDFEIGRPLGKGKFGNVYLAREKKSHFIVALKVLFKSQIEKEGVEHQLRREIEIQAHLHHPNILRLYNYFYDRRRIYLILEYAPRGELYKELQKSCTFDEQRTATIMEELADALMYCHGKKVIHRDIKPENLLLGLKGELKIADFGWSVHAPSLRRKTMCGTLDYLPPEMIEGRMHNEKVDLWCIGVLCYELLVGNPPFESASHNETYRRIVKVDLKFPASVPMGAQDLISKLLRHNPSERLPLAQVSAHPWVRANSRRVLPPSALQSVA

CC(O)CNc1nc(NCc2ccc(-c3ccccn3)cc2)c2[nH]nc(C(C)C)c2n1 (stereo unspecified)
Activity [1]: 68% | Activity [2]: > 100% | inhibition [3]: Active | Activity [4]: > 100% | Activity [5]: > 100% | Activity [6]: 97% | Activity [7]: > 100% | Activity [8]: 89% | Activity (HCT-116 [9]): Dose-dependent effect | Activity [10]: > 100% | Activity (HCT-116 [11]): Dose-dependent effect
